Results as given in ChEMBL document CHEMBL1138483, “Toward second generation hepatitis C virus NS3 serine protease inhibitors: discovery of novel P4 modified analogues with improved potency and pharmacokinetic profile” (J Med Chem, 2009).

Columns and labels:
[1] = tested on: Hepatitis C virus; test: Antiviral activity against HCV replication in human hepatoma cells by replicon assay; type: functional, Hepacivirus hominis
[2] = Binding affinity to HCV NS3 protease by spectrophotometry; set-up: species or system Hepacivirus hominis
[3] = Drug level in rat liver at 10 mg/kg, po after 6 hrs; type: ADME, organism-based; set-up: dose 10 mg/kg, route oral; settings: read-out: Drug uptake
Summary of the method: (§1)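 Oral dosing in rats at 10 mpk as a suspension in 0.4% HPMC; liver concentration measured in ng/g tissue at 1 h or 6 h after dosing.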

[4] = AUC (0 to 6 hrs) in rat at 10 mg/kg, po; type: ADME, organism-based; set-up: time < 6 hr, dose 10 mg/kg, route oral; settings: plasma
[5] = AUC in po dosed rat; type: ADME, organism-based; settings: plasma
[6] = Drug level in rat liver at 10 mg/kg, po after 1 hr; type: ADME, organism-based; set-up: dose 10 mg/kg, route oral; settings: read-out: Drug uptake; summary of the method: as §1
[7] = tested on: Rattus norvegicus; test: AUC in rat at 10 mg/kg, po; type: ADME, organism-based, Plasma; set-up: dose 10 mg/kg, route oral; settings: in vivo
[8] = Bioavailability in rat at 10 mg/kg, po; type: ADME, organism-based; settings: in vivo
[9] = AUC (0 to 24 hrs) in rat at 10 mg/kg, po; type: ADME, organism-based; set-up: time < 24 hr, dose 10 mg/kg, route oral; settings: plasma

| EC90 [1] [µM] | Ki [2] [µM] | SMILES | also measured |
| --- | --- | --- | --- |
| 0.2 | 0.009 | CNC(=O)OC[C@@H](NC(=O)N[C@H](C(=O)N1C[C@H]2[C@@H]([C@H]1C(=O)NC(CC1CCC1)C(=O)C(N)=O)C2(C)C)C1Cc2ccccc2C1)C(C)(C)C (stereo not given in full) |  |
| 0.7 | 0.21 | C=CCNC(=O)C(=O)C(CCC)NC(=O)[C@@H]1[C@@H]2[C@H](CN1C(=O)[C@@H](NC(=O)NC1(COC(=O)NCC)CCCCC1)C1(C)CCCCC1)C2(C)C (stereo not given in full) |  |
| 0.15 | 0.008 | C#CCCC(NC(=O)[C@@H]1[C@@H]2[C@H](CN1C(=O)[C@@H](NC(=O)N[C@H](COC(=O)NC(C)C)C(C)(C)C)C1(C)CCCCC1)C2(C)C)C(=O)C(=O)NCC=C (stereo not given in full) | concentration at 6 h [3]: 1110 ng/g; AUC(0-t) at 6 h [4]: 7.9 µM·h |
| 0.07 | 0.007 | C#CCCC(NC(=O)[C@@H]1[C@@H]2[C@H](CN1C(=O)[C@@H](NC(=O)N[C@H](COC(=O)NCC1CC1)C(C)(C)C)C1(C)CCCCC1)C2(C)C)C(=O)C(=O)NCC=C (stereo not given in full) | concentration at 6 h [3]: 581 ng/g; AUC(0-t) at 6 h [4]: 5 µM·h |
| 0.4 | 0.033 | C=CCNC(=O)C(=O)C(CCC)NC(=O)[C@@H]1[C@@H]2[C@H](CN1C(=O)[C@@H](NC(=O)N[C@H](COC(=O)NCC)C(C)(C)C)C1Cc3ccccc3C1)C2(C)C (stereo not given in full) | AUC(0-t) at 6 h [4]: 0.7 µM·h |
| 0.2 | 0.021 | C#CCCC(NC(=O)[C@@H]1[C@@H]2[C@H](CN1C(=O)[C@@H](NC(=O)N[C@H](COC(=O)NCC)C(C)(C)C)C1(C)CCCCC1)C2(C)C)C(=O)C(=O)NCC (stereo not given in full) |  |
| 0.6 | 0.01 | CCNC(=O)OC[C@@H](NC(=O)N[C@H](C(=O)N1C[C@H]2[C@@H]([C@H]1C(=O)NC(CC1CCC1)C(=O)C(N)=O)C2(C)C)C1CCCCC1)C(C)(C)C (stereo not given in full) |  |
| 0.2 | 0.013 | C#CCCC(NC(=O)[C@@H]1[C@@H]2[C@H](CN1C(=O)[C@@H](NC(=O)N[C@H](COC(=O)NCC)C1CCCCC1)C1(C)CCCCC1)C2(C)C)C(=O)C(=O)NCC=C (stereo not given in full) |  |
|  | 0.13 | CC(C)(C)[C@H](NC(=O)N[C@H](COCc1ccccc1)C(C)(C)C)C(=O)N1C[C@H]2[C@@H]([C@H]1C(=O)NC(CC1CCC1)C(=O)C(N)=O)C2(C)C (stereo not given in full) |  |
| 0.25 | 0.009 | CCNC(=O)OC[C@@H](NC(=O)N[C@H](C(=O)N1C[C@H]2[C@@H]([C@H]1C(=O)NC(CC1CCC1)C(=O)C(N)=O)C2(C)C)C(C)(C)C)C(C)(C)C (stereo not given in full) |  |
|  | 0.17 | CCC[C@@](C)(COC)NC(=O)N[C@H](C(=O)N1C[C@H]2[C@@H]([C@H]1C(=O)NC(CC1CCC1)C(=O)C(N)=O)C2(C)C)C1(C)CCCCC1 (stereo not given in full) |  |
| 0.3 | 0.03 | COC[C@@H](NC(=O)N[C@H](C(=O)N1C[C@H]2[C@@H]([C@H]1C(=O)NC(CC1CCC1)C(=O)C(N)=O)C2(C)C)C1CCCCC1)C(C)(C)C (stereo not given in full) |  |
| 0.2 | 0.012 | CC(C)(C)NC(=O)OC[C@@H](NC(=O)N[C@H](C(=O)N1C[C@H]2[C@@H]([C@H]1C(=O)NC(CC1CCC1)C(=O)C(N)=O)C2(C)C)C1Cc2ccccc2C1)C(C)(C)C (stereo not given in full) |  |
| 0.07 | 0.009 | C#CCCC(NC(=O)[C@@H]1[C@@H]2[C@H](CN1C(=O)[C@@H](NC(=O)N[C@H](COC(=O)NCC(C)C)C(C)(C)C)C1(C)CCCCC1)C2(C)C)C(=O)C(=O)NCC=C (stereo not given in full) | concentration at 6 h [3]: 750 ng/g; AUC(0-t) at 6 h [4]: 4.9 µM·h |
|  | 0.05 | COC[C@@](C)(CC(C)C)NC(=O)N[C@H](C(=O)N1C[C@H]2[C@@H]([C@H]1C(=O)NC(CC1CCC1)C(=O)C(N)=O)C2(C)C)C1(C)CCCCC1 (stereo not given in full) |  |
| 0.15 | 0.008 | CCNC(=O)OC[C@@H](NC(=O)N[C@H](C(=O)N1C[C@H]2[C@@H]([C@H]1C(=O)NC(CC1CCC1)C(=O)C(N)=O)C2(C)C)C1(C)CCCCC1)C(C)(C)C (stereo not given in full) |  |
| 0.2 | 0.015 | COC[C@@H](NC(=O)N[C@H](C(=O)N1C[C@H]2[C@@H]([C@H]1C(=O)NC(CC1CCC1)C(=O)C(N)=O)C2(C)C)C1Cc2ccccc2C1)C(C)(C)C (stereo not given in full) | AUC [5]: 0.1 µM·h |
| 0.55 | 0.01 | C#CCCC(NC(=O)[C@@H]1[C@@H]2[C@H](CN1C(=O)[C@@H](NC(=O)N[C@H](COC(=O)NCC)C(C)(C)C)C1Cc3ccccc3C1)C2(C)C)C(=O)C(=O)NCC=C (stereo not given in full) |  |
| 0.3 | 0.023 | CN(C)C(=O)OC[C@@H](NC(=O)N[C@H](C(=O)N1C[C@H]2[C@@H]([C@H]1C(=O)NC(CC1CCC1)C(=O)C(N)=O)C2(C)C)C1Cc2ccccc2C1)C(C)(C)C (stereo not given in full) |  |
| 0.1 | 0.032 | C=CCNC(=O)C(=O)C(CCC)NC(=O)[C@@H]1[C@@H]2[C@H](CN1C(=O)[C@@H](NC(=O)N[C@H](COC(=O)NCC1CC1)C(C)(C)C)C1(C)CCCCC1)C2(C)C (stereo not given in full) |  |
| 0.15 | 0.024 | COC[C@@H](NC(=O)N[C@H](C(=O)N1C[C@H]2[C@@H]([C@H]1C(=O)NC(CC1CCC1)C(=O)C(N)=O)C2(C)C)C1(C)CCCCC1)C(C)(C)C (stereo not given in full) |  |

| EC90 [1] [µM] | Ki [2] [µM] | SMILES | also measured |
| --- | --- | --- | --- |
| 0.4 | 0.028 | C=CCNC(=O)C(=O)C(CCCC)NC(=O)[C@@H]1[C@@H]2[C@H](CN1C(=O)[C@@H](NC(=O)N[C@H](COC(=O)NCC)C(C)(C)C)C1(C)CCCCC1)C2(C)C (stereo not given in full) |  |
|  | 0.058 | C=CCNC(=O)C(=O)C(CCC)NC(=O)[C@@H]1[C@@H]2[C@H](CN1C(=O)[C@@H](NC(=O)N[C@H](COC(=O)NCC(C)C)C(C)(C)C)C1(C)CCCCC1)C2(C)C (stereo not given in full) |  |
| 0.2 | 0.009 | CC(C)NC(=O)OC[C@@H](NC(=O)N[C@H](C(=O)N1C[C@H]2[C@@H]([C@H]1C(=O)NC(CC1CCC1)C(=O)C(N)=O)C2(C)C)C1Cc2ccccc2C1)C(C)(C)C (stereo not given in full) |  |
| 0.4 | 0.023 | C=CCNC(=O)C(=O)C(CCCC)NC(=O)[C@@H]1[C@@H]2[C@H](CN1C(=O)[C@@H](NC(=O)N[C@H](COC(=O)NCC)C(C)(C)C)C1Cc3ccccc3C1)C2(C)C (stereo not given in full) |  |
| 0.25 | 0.02 | C#CCCC(NC(=O)[C@@H]1[C@@H]2[C@H](CN1C(=O)[C@@H](NC(=O)N[C@H](COC(=O)NCC1CCCCC1)C(C)(C)C)C1(C)CCCCC1)C2(C)C)C(=O)C(=O)NCC=C (stereo not given in full) |  |
| 0.2 | 0.007 | CCNC(=O)OC[C@@H](NC(=O)N[C@H](C(=O)N1C[C@H]2[C@@H]([C@H]1C(=O)NC(CC1CC1)C(=O)C(N)=O)C2(C)C)C1Cc2ccccc2C1)C(C)(C)C (stereo not given in full) |  |
|  | 0.13 | C=CCNC(=O)C(=O)C(CCC)NC(=O)[C@@H]1[C@@H]2[C@H](CN1C(=O)[C@@H](NC(=O)N[C@H](COC(=O)NCC1CCCCC1)C(C)(C)C)C1(C)CCCCC1)C2(C)C (stereo not given in full) |  |
| 0.2 | 0.016 | C#CCCC(NC(=O)[C@@H]1[C@@H]2[C@H](CN1C(=O)[C@@H](NC(=O)N[C@H](COC(=O)NCC)C(C)(C)C)C1(C)CCCCC1)C2(C)C)C(=O)C(=O)NCCC (stereo not given in full) |  |
| 0.15 | 0.028 | C=CCNC(=O)C(=O)C(CCC)NC(=O)[C@@H]1[C@@H]2[C@H](CN1C(=O)[C@@H](NC(=O)N[C@H](COC(=O)NCC)C(C)(C)C)C1(C)CCCCC1)C2(C)C (stereo not given in full) |  |
|  | 0.12 | CC(C)(C)OCC1(NC(=O)N[C@H](C(=O)N2C[C@H]3[C@@H]([C@H]2C(=O)NC(CC2CCC2)C(=O)C(N)=O)C3(C)C)C2(C)CCCCC2)CCCCC1 (stereo not given in full) |  |
|  | 0.084 | C=CCNC(=O)C(=O)C(CCC)NC(=O)[C@@H]1[C@@H]2[C@H](CN1C(=O)[C@@H](NC(=O)N[C@H](COC(=O)NCC)C1CCCCC1)C1(C)CCCCC1)C2(C)C (stereo not given in full) |  |
| 0.1 | 0.007 | CCNC(=O)OC[C@@H](NC(=O)N[C@H](C(=O)N1C[C@H]2[C@@H]([C@H]1C(=O)NC(CC1CCC1)C(=O)C(N)=O)C2(C)C)C1Cc2ccccc2C1)C(C)(C)C (stereo not given in full) | concentration at 1 h [6]: 244 ng/g; AUC [7]: 0.3 µM·h |
| 0.35 | 0.014 | CC(C)(C)NC(=O)N[C@H](C(=O)N1C[C@H]2[C@@H]([C@H]1C(=O)NC(CC1CCC1)C(=O)C(N)=O)C2(C)C)C(C)(C)C (stereo not given in full) [BOCEPREVIR] |  |
| 0.2 | 0.012 | COC[C@@H](NC(=O)N[C@H](C(=O)N1C[C@H]2[C@@H]([C@H]1C(=O)NC(CC1CCC1)C(=O)C(N)=O)C2(C)C)C1(C)CCCCC1)C(C)C (stereo not given in full) |  |
| 0.4 | 0.05 | C=CCNC(=O)C(=O)C(CC1CC1)NC(=O)[C@@H]1[C@@H]2[C@H](CN1C(=O)[C@@H](NC(=O)N[C@H](COC(=O)NCC)C(C)(C)C)C1Cc3ccccc3C1)C2(C)C (stereo not given in full) |  |
|  | 0.1 | CC(C)(C)OC[C@@H](NC(=O)N[C@H](C(=O)N1C[C@H]2[C@@H]([C@H]1C(=O)NC(CC1CCC1)C(=O)C(N)=O)C2(C)C)C1(C)CCCCC1)C(C)(C)C (stereo not given in full) |  |
| 0.15 | 0.024 | C=CCNC(=O)C(=O)C(CCC)NC(=O)[C@@H]1[C@@H]2[C@H](CN1C(=O)[C@@H](NC(=O)N[C@H](COC(=O)NC(C)C)C(C)(C)C)C1(C)CCCCC1)C2(C)C (stereo not given in full) | concentration at 6 h [3]: 808 ng/g; AUC(0-t) at 6 h [4]: 6.6 µM·h |
| 0.15 | 0.009 | C#CCCC(NC(=O)[C@@H]1[C@@H]2[C@H](CN1C(=O)[C@@H](NC(=O)N[C@H](COC(=O)NCC)C(C)(C)C)C1(C)CCCCC1)C2(C)C)C(=O)C(=O)NCC=C (stereo not given in full) | concentration at 6 h [3]: 1110 ng/g; bioavailability [8]: 43%; AUC(0-t) at 24 h [9]: 26 µM·h |
| 0.4 | 0.022 | COC[C@@H](NC(=O)N[C@H](C(=O)N1C[C@H]2[C@@H]([C@H]1C(=O)NC(CC1CCC1)C(=O)C(N)=O)C2(C)C)C1(C)CCCC1)C(C)(C)C (stereo not given in full) |  |
|  | 0.12 | COC[C@@H](NC(=O)N[C@H](C(=O)N1C[C@H]2[C@@H]([C@H]1C(=O)NC(CC1CCC1)C(=O)C(N)=O)C2(C)C)C(C)(C)C)C(C)(C)C (stereo not given in full) |  |
| 0.6 | 0.009 | C#CCCC(NC(=O)[C@@H]1[C@@H]2[C@H](CN1C(=O)[C@@H](NC(=O)NC1(COC(=O)NCC)CCCCC1)C1(C)CCCCC1)C2(C)C)C(=O)C(=O)NCC=C (stereo not given in full) |  |
